Measured values: ChEMBL document CHEMBL1142624, “Nematicidal constituents of the aerial parts of Lantana camara” (2000)

How the values were obtained:
Assay type in all cases: functional
[1] = tested on: Meloidogyne incognita; test: Nematicidal activity against Meloidogyne incognita assessed as larval mortality at 1% drug concentration after 24 hrs
Outline: (§1)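 Larvae were held in Petri dishes with test solutions diluted from stock to 1.0%, alongside a furadan standard and a distilled water control, at 28 ± 2 °C for up to 72 h. Each treatment was replicated twice. At 24, 48 and 72 h, one dish per treatment was scored for mortality under a stereomicroscope. Immobility was confirmed as irreversible by transfer to distilled water. Percent mortality was averaged over three replicates.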

[2] = tested on: Meloidogyne incognita; test: Nematicidal activity against Meloidogyne incognita assessed as larval mortality at 1% drug concentration after 48 hrs; outline: as §1
[3] = tested on: Meloidogyne incognita; test: Nematicidal activity against Meloidogyne incognita assessed as larval mortality at 1% drug concentration after 72 hrs; outline: as §1

`CC(=O)O[C@@H]1C[C@@H](C)[C@H](C)[C@H]2C3=CC[C@@H]4[C@]56CC[C@@](O)(OC5)C(C)(C)C6CC[C@@]4(C)[C@]3(C)CC[C@]21C(=O)O` (some centres not stated) [CAMARINIC ACID] showed an Activity [1] of 100%, an Activity [2] of 100% and an Activity [3] of 100%.

In the case of `CNC(=O)Oc1cccc2c1OC(C)(C)C2` [CARBOFURAN], the Activity [1] is reported as 100%, the Activity [2] is reported as 100% and the Activity [3] is reported as 100%.

`COc1ccc(-c2cc(=O)c3c(O)c(OC)c(O[C@@H]4O[C@H](COC(C)=O)[C@@H](O)[C@H](O)[C@H]4O)cc3o2)cc1` [LANTANONE] showed an Activity [1] of 90%, an Activity [2] of 95% and an Activity [3] of 95%.

`COc1ccc(-c2cc(=O)c3c(O)c(OC)c(O[C@@H]4O[C@H](CO)[C@@H](O)[C@H](O)[C@H]4O)cc3o2)cc1` [LINAROSIDE] was tested, and the Activity [1] was 85%, the Activity [2] was 90% and the Activity [3] was 90%.
